Bioassay records from PubChem BioAssay.
These entries were drawn from the full list.
HKDC1 activator = activators of human hexokinase HKDC1; recombinant HKDC1, G6PDH/diaphorase resazurin fluorescence; hits give low values; Q2TB90; hit rate 0.056% among 340,000; activity change, negative = activation, % at 20 µM; AID 493187;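 active means activation of 40% or more at 20 µM, a change of -40% or lower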
Target sequence (Q2TB90 whole entry, looked up): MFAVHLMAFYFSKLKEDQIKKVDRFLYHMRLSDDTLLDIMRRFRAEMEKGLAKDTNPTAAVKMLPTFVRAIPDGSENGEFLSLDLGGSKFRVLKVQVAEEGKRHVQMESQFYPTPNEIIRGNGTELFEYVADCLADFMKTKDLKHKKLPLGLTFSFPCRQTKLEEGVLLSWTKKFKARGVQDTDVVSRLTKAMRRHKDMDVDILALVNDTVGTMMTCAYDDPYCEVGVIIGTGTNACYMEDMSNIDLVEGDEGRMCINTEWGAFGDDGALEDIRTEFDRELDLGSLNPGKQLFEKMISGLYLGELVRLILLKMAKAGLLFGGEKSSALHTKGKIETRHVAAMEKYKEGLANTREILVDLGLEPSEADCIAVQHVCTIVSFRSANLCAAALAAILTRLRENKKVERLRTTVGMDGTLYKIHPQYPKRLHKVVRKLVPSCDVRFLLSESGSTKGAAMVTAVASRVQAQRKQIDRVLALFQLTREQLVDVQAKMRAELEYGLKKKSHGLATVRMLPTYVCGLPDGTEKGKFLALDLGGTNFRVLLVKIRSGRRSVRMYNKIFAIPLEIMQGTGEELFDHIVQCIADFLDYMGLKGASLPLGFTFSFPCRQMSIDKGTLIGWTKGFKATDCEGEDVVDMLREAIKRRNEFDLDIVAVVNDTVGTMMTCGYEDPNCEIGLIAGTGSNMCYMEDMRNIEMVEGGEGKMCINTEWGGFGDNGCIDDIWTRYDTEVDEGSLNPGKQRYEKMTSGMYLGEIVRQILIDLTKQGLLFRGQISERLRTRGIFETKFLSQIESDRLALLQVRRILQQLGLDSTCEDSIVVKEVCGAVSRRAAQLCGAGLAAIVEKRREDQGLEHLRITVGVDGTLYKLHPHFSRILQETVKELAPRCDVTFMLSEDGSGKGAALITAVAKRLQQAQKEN
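Material – in-house human HKDC1 enzyme, G6PDH and diaphorase coupling enzymes · Input – HKDC1 at 5 µg/mL final · Buffer or medium – pH 8.0 Tris with MgCl2 · Dosing – single compound dose of 20 µM, 1% DMSO final · Incubation – 90 min, room temperature · Technique – resorufin fluorescence from 100 µM resazurin, NADP 1 mM, Ex 525/Em 613 nm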
Numbers without * were called inactive.

SMILES | HKDC1 activator
COc1ccc2[nH]c3c4c(ccc3c2c1)C(=O)C=CC4=O | 51
COc1ccc2c(c1)CCc1c(C(=O)N3CCCc4ccccc43)noc1-2 | 38
Oc1ccc2ccccc2c1/C=N/c1nccs1 | 37
O=C(/C=C/c1cccc(Cl)c1)c1ccc([N+](=O)[O-])o1 | 61
O=S(=O)(O)c1ccc(O)c2cc(Nc3ccccc3)ccc12 | 65
CN1CCN(C2=C(Cl)C(=O)c3ccccc3C2=O)CC1 | 44
CCc1ccc(S(=O)(=O)/N=C2/C=C(Sc3ncn[nH]3)C(=O)c3ccccc32)cc1 | 71
O=C1NN(c2cccc(Br)c2)C(=O)/C1=C/c1ccc(-c2cc([N+](=O)[O-])ccc2O)o1 | 62
COc1ccccc1C1=NNC(=Nc2cccc(S(=O)(=O)N(C)C)c2)SC1 | -202*
O=C(OCC(=O)N1CCN(C(=O)c2ccco2)CC1)c1cc(-c2ccco2)nc2ccccc12 | 37
CC1(C)CC[C@]2(C(=O)n3ccnc3)CC[C@]3(C)[C@H](C(=O)C=C4[C@@]5(C)C=C(C#N)C(=O)C(C)(C)[C@@H]5CC[C@]43C)[C@@H]2C1 | 48
CCOC(=O)Cn1c2ccc(F)cc2c2nc(C)sc21 | -62*
CC(CCC(C)C(C)(C)C)[C@@H]1CC[C@H]2C3C[C@H](OS(O)(=S)=S)[C@H]4C[C@H](OS(O)(=S)=S)[C@@H](OS(O)(=S)=S)C[C@]4(C)[C@H]3CC[C@]12C (stereo not given in full) (tested in a mixture with another compound) | 81
CCOP(=O)(c1ccc(N(C)C)cc1)C(O)c1ccc(OC)cc1 (stereo not given) | 56
O/C=c1\ccc2cccc3nc(C(F)(F)F)nc1c23 | 40
CN(C)c1ccc2nc3ccc(=[N+](C)C)cc-3sc2c1 | 36
Cc1cc2c(N)cccc2nn1 | 35
Cc1ccc(C)c(-n2nnnc2Sc2nnnn2-c2ccccc2)c1 | 47
COC1=C(OC)C(=O)C(Sc2ccc3ccccc3c2)=CC1=O | 71
CCOC(=O)c1c(C)[nH]c(C2=NNC(=NC3CC3)SC2)c1C | -77*
O=C(c1ccccc1)c1n[nH]c(-c2ccccc2)cc1=O | -42*
CCCCC(=O)NC(c1ccc(N(CC)CC)cc1)c1ccc2cccnc2c1O (stereo not given) | -46*
c1coc(-c2nc(-c3ccco3)c(-c3ccco3)nc2-c2ccco2)c1 | 68
Cn1c2ccccc2c(=O)c2c(=O)n(-c3ccc(F)cc3)c(-c3cccs3)nc21 | 68
COc1cc(/C=C2\SC(=S)N(c3cccnc3)C2=O)ccc1O | 38
SMILES | HKDC1 activator
COc1ccc(NC(=O)CSc2ccc(-c3ccco3)nn2)cc1OC | 43
Cc1cc(C)n(Cc2ccc(C(=O)N/N=C/c3ccc(-c4ccc([N+](=O)[O-])cc4)o3)o2)n1 | 66
CC(C)c1nc2oc3c(NCc4ccccn4)ncnc3c2c2c1COC(C)(C)C2 | 35
CCN(CC)Cc1cc(O)c(CN(CC)CC)cc1O | 47
Cc1onc(-c2ccccc2)c1C(=O)NNC(=S)NC(=O)/C=C/c1cccs1 | -57*
COc1ccc(N=C2NN=C(c3ccc4c(c3)OCCO4)CS2)cc1 | -84*
CC(C)(C)n1[nH]c2c3c(ccc2c1=O)C(=O)c1ccccc1C3=O | 42
COc1cccc(/C=N/Nc2ccc([N+](=O)[O-])cn2)c1O | 36
Cc1ccccc1NC1=C/C(=N\S(=O)(=O)c2ccc(C(=O)O)cc2)c2ccccc2C1=O | 70
CC(C)(C)c1ccc(-c2csc(NNC3=NCCCCC3)n2)cc1 | -61*
O=C1C=CC(=O)C(CNc2ccc(C(=O)OCc3ccccc3)cc2)=C1 | 47
COc1ccc(-c2cc3ccccc3[nH]2)cc1 | 39
O=C(O)c1ccc(S(=O)(=O)/N=C2\C=C(Nc3ccccc3F)C(=O)c3ccccc32)cc1 | 81
Cc1ccccc1N=C1NN=C(c2ccccc2F)CS1 | -47*
CCOC(=O)c1ccc(NC(=O)CSc2ccc(-c3ccccn3)nn2)cc1 | 37
CC1=NOC(=O)/C1=C\c1ccc(-c2cccc(Cl)c2)o1 | 38
O=C(O)COc1ccc(/C=N/NC(=O)c2ccc(-c3csc(Nc4ccc(Cl)cc4)n3)cc2)cc1 | 76
Cc1cc(SCC(=O)c2cccc([N+](=O)[O-])c2)nc(=O)[nH]1 | -54*
CCOc1ccc(/C=C2/SC(=S)N(CCC(=O)Nc3ccc(C(=O)O)cc3)C2=O)cc1 | 43
O=C(NNC(=S)Nc1ccc(Cl)c(Cl)c1)c1ccccn1 | -57*
Cc1cc2nc3ccc(=[N+](C)C)cc-3sc2cc1N | 47
CC(=O)n1cc(N(C(=O)CCl)c2ccc(C)cc2)c2ccccc21 | 41
CCOc1ccc2nc3cc(N=Nc4ccc(N)nc4N)ccc3c(N)c2c1 | 37
CC1CCCN(C(=O)COC(=O)c2cc([N+](=O)[O-])ccc2N2CCOCC2)C1 (stereo not given) | 41
Cc1oc2c(c1C(=O)c1ccc(Cl)cc1)C(=O)C(=O)c1ccccc1-2 | 55
